From ChEMBL document CHEMBL3616436, “Synthesis, cytotoxicity and antimicrobial activity of thiourea derivatives incorporating 3-(trifluoromethyl)phenyl moiety” (Eur J Med Chem, 2015)
Converted amounts (≈) assume the structure as drawn. The source made the active and inactive calls. The calls are words filed in the database; no cut-off is given here.

Columns and labels:
[1] = target: T1, Topoisomerase IV (Staphylococcus aureus) (UniProt P0C1U9+P0C1S7); assay: Inhibition of decatenation activity of DNA topoisomerase 4 in hospital methicillin-resistant Staphylococcus aureus 54/05 using kDNA as substrate at 1 to 4 ug/ml after 1 hr using ethidium bromide staining by agarose gel electrophoresis; format: protein-complex assay
[2] = target: T1, Topoisomerase IV (Staphylococcus aureus); assay: Inhibition of decatenation activity of DNA topoisomerase 4 in hospital methicillin-resistant Staphylococcus aureus 79/05 using kDNA as substrate at 1 to 4 ug/ml after 1 hr using ethidium bromide staining by agarose gel electrophoresis; format: protein-complex assay
[3] = target: T1, Topoisomerase IV (Staphylococcus aureus); assay: Inhibition of decatenation activity of DNA topoisomerase 4 in hospital methicillin-resistant Staphylococcus aureus 81/05 using kDNA as substrate at 1 to 4 ug/ml after 1 hr using ethidium bromide staining by agarose gel electrophoresis; format: protein-complex assay
[4] = test system: Staphylococcus epidermidis; assay: Inhibition of biofilm formation in Staphylococcus epidermidis ATCC 35984 after 24 hrs using MTT staining by spectrophotometer analysis; format: functional, organism-based; details: ATCC 35984, 24 h
Outline: (§1)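 Biofilm was grown for 24 h at 37 °C in TSB with 0.5% glucose from 10^7 CFU/mL inoculum, mixed 1:1 with compound. Final concentrations were 0.125–4 or 0.25–8 µg/ml. Wells were PBS-washed and MTT-stained for 2 h at 37 °C, solubilized in DMSO/glycine buffer and read at 554 nm. IC50 (50% inhibition of biofilm formation) was taken from the dose-response curve; quadruplicates.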

[5] = test system: Staphylococcus epidermidis; assay: Inhibition of biofilm formation in Staphylococcus epidermidis 23/04 after 24 hrs using MTT staining by spectrophotometer analysis; format: functional, organism-based; details: 23/04, 24 h
[6] = test system: Staphylococcus epidermidis; assay: Inhibition of biofilm formation in Staphylococcus epidermidis 31/04 after 24 hrs using MTT staining by spectrophotometer analysis; format: functional, organism-based; details: 31/04, 24 h
[7] = test system: Staphylococcus epidermidis; assay: Inhibition of biofilm formation in Staphylococcus epidermidis 63/04 after 24 hrs using MTT staining by spectrophotometer analysis; format: functional, organism-based; details: 63/04, 24 h; outline: as §1
[8] = test system: Staphylococcus epidermidis; assay: Inhibition of biofilm formation in Staphylococcus epidermidis 151/04 after 24 hrs using MTT staining by spectrophotometer analysis; format: functional, organism-based; details: 151/04, 24 h
[9] = test system: Staphylococcus epidermidis; assay: Inhibition of biofilm formation in Staphylococcus epidermidis 31/04 at 4 ug/ml after 24 hrs using MTT staining by spectrophotometer analysis; format: functional; details: 31/04, 24 h
Outline: (§2)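 Methicillin-resistant hospital isolates or ATCC strains of S. epidermidis were grown overnight in tryptone soy broth with 0.5% glucose. Inoculum of 10^7 CFU/mL was mixed 1:1 with compound in TSB-glucose and incubated 24 h at 37 °C. Non-adherent cells were washed off with PBS, and wells were stained with MTT (0.5% in PBS) for 2 h at 37 °C. Stain was solubilized in DMSO/glycine buffer and read at A554. Inhibition is relative to drug-free control; quadruplicates.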

[10] = test system: Staphylococcus epidermidis; assay: Inhibition of biofilm formation in Staphylococcus epidermidis […]/[…] at 8 ug/ml after 24 hrs using MTT staining by spectrophotometer analysis; format: functional; details: 16/04, 24 h
[11] = test system: Staphylococcus epidermidis; assay: Inhibition of biofilm formation in Staphylococcus epidermidis 24/04 at 8 ug/ml after 24 hrs using MTT staining by spectrophotometer analysis; format: functional; details: 24/04, 24 h
[12] = test system: Staphylococcus epidermidis; assay: Inhibition of biofilm formation in Staphylococcus epidermidis 31/04 at 8 ug/ml after 24 hrs using MTT staining by spectrophotometer analysis; format: functional; details: 31/04, 24 h; outline: as §2
[13] = test system: Staphylococcus epidermidis; assay: Inhibition of biofilm formation in Staphylococcus epidermidis 62/04 at 8 ug/ml after 24 hrs using MTT staining by spectrophotometer analysis; format: functional; details: 62/04, 24 h; outline: as §2
[14] = test system: Staphylococcus epidermidis; assay: Inhibition of biofilm formation in Staphylococcus epidermidis 63/04 at 8 ug/ml after 24 hrs using MTT staining by spectrophotometer analysis; format: functional; details: 63/04, 24 h; outline: as §2
[15] = test system: Staphylococcus epidermidis; assay: Inhibition of biofilm formation in Staphylococcus epidermidis 76/04 at 8 ug/ml after 24 hrs using MTT staining by spectrophotometer analysis; format: functional; details: 76/04, 24 h; outline: as §2
[16] = test system: Staphylococcus epidermidis; assay: Inhibition of biofilm formation in Staphylococcus epidermidis 151/04 at 8 ug/ml after 24 hrs using MTT staining by spectrophotometer analysis; format: functional; details: 151/04, 24 h
[17] = target: T1, Topoisomerase IV (Staphylococcus aureus); assay: Inhibition of decatenation activity of DNA topoisomerase 4 in Staphylococcus aureus ATCC 25923 using kDNA as substrate at 32 ug/ml after 1 hr using ethidium bromide staining by agarose gel electrophoresis; format: protein-complex assay
Outline: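 Kit-supplied S. aureus topoisomerase IV, 1 U, with 200 ng kDNA in the supplied assay buffer. Reactions ran 30 min at 37 °C with compound at 1, 4 or 32 µg/ml. They were stopped with STEB and extracted with chloroform/isoamyl alcohol (24:1). Products were run on 1% agarose in TAE for 1 h at 120 V and visualised with ethidium bromide under UV. Controls were no-enzyme, no-compound and ±DMSO.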

[18] = target: T1, Topoisomerase IV (Staphylococcus aureus); assay: Inhibition of decatenation activity of DNA topoisomerase 4 in Staphylococcus aureus ATCC 6538 using kDNA as substrate at 32 ug/ml […] using ethidium bromide staining by agarose gel electrophoresis; format: protein-complex assay
[19] = target: T1, Topoisomerase IV (Staphylococcus aureus); assay: Inhibition of decatenation activity of DNA topoisomerase 4 in Staphylococcus aureus ATCC 29213 using kDNA as substrate at 32 ug/ml […] using ethidium bromide staining by agarose gel electrophoresis; format: protein-complex assay
[20] = target: T1, Topoisomerase IV (Staphylococcus aureus); assay: Inhibition of decatenation activity of DNA topoisomerase 4 in hospital methicillin-resistant Staphylococcus aureus 53/05 using kDNA as substrate at 32 ug/ml after 1 hr using ethidium bromide staining by agarose gel electrophoresis; format: protein-complex assay
[21] = target: T1, Topoisomerase IV (Staphylococcus aureus); assay: Inhibition of decatenation activity of DNA topoisomerase 4 in hospital methicillin-resistant Staphylococcus aureus 57/05 using kDNA as substrate at 32 ug/ml after 1 hr using ethidium bromide staining by agarose gel electrophoresis; format: protein-complex assay
[22] = target: T1, Topoisomerase IV (Staphylococcus aureus); assay: Inhibition of decatenation activity of DNA topoisomerase 4 in hospital methicillin-resistant Staphylococcus aureus 573/11 using kDNA as substrate at 32 ug/ml after 1 hr using ethidium bromide staining by agarose gel electrophoresis; format: protein-complex assay
[23] = target: T2, DNA topoisomerase 4 (Staphylococcus epidermidis) (UniProt Q5HPI6+Q5HPI5); assay: Inhibition of decatenation activity of DNA topoisomerase 4 in hospital methicillin-resistant Staphylococcus epidermidis 62/04 using kDNA as substrate at 32 ug/ml after 1 hr using ethidium bromide staining by agarose gel electrophoresis; format: protein assay
T2 sequence (Q5HPI5 whole entry, looked up): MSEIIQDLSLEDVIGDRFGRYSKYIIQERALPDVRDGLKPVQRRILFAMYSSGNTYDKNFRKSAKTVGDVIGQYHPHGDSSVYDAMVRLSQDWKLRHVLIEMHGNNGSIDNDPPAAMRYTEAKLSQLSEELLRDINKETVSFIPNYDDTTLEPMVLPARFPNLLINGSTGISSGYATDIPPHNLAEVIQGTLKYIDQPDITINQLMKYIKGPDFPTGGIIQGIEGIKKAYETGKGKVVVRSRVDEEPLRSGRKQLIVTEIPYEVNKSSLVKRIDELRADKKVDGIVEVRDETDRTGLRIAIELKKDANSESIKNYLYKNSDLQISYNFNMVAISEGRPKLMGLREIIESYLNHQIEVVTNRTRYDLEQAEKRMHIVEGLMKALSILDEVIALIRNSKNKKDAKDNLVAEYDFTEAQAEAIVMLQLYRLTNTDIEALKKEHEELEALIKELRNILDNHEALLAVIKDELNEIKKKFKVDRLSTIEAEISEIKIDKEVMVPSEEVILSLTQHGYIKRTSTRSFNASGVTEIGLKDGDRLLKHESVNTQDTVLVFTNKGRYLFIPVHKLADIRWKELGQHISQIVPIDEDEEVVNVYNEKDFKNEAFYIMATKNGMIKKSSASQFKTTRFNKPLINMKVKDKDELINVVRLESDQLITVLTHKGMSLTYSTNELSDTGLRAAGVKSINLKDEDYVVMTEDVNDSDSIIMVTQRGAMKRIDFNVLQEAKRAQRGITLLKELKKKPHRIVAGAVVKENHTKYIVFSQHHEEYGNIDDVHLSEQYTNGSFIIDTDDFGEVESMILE
T2 sequence (Q5HPI6 whole entry, looked up): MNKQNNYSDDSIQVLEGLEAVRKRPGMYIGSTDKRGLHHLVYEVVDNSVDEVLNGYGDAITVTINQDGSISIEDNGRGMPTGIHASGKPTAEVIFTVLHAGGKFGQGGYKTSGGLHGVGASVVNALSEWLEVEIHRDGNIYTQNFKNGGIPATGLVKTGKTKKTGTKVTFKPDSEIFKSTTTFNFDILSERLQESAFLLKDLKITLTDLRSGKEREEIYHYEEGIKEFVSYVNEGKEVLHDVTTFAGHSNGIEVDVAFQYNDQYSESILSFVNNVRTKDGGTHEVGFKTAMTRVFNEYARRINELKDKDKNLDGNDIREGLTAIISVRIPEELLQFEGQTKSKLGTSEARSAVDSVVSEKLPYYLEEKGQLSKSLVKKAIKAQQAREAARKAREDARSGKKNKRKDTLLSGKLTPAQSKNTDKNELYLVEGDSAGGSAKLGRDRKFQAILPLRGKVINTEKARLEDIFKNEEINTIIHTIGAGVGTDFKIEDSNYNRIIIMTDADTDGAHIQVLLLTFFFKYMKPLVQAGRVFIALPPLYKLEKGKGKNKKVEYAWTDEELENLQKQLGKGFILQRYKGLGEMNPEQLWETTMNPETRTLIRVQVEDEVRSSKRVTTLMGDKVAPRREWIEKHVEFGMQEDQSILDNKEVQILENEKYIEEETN

[24] = target: T2, DNA topoisomerase 4 (Staphylococcus epidermidis); assay: Inhibition of decatenation activity of DNA topoisomerase 4 in hospital methicillin-resistant Staphylococcus epidermidis 63/04 using kDNA as substrate at 32 ug/ml after 1 hr using ethidium bromide staining by agarose gel electrophoresis; format: protein assay
[25] = target: T2, DNA topoisomerase 4 (Staphylococcus epidermidis); assay: Inhibition of decatenation activity of DNA topoisomerase 4 in hospital methicillin-resistant Staphylococcus epidermidis 151/04 using kDNA as substrate at 32 ug/ml after 1 hr using ethidium bromide staining by agarose gel electrophoresis; format: protein assay
[26] = target: T2, DNA topoisomerase 4 (Staphylococcus epidermidis); details: 16/04, at 32 µg/mL
[27] = target: T2, DNA topoisomerase 4 (Staphylococcus epidermidis); details: 24/04, at 32 µg/mL

Structure (SMILES) | inhibition [1] | inhibition [2] | inhibition [3] | IC50 [4] | IC50 [5] | IC50 [6] | IC50 [7] | IC50 [8] | inhibition at 4 µg/mL [9] | inhibition [17] | inhibition [18] | inhibition [19] | inhibition [20] | inhibition [21] | inhibition [22] | inhibition [23] | inhibition [24] | inhibition [25] | inhibition [26] | inhibition [27] | other results
FC(F)(F)c1cccc(NC(=S)Nc2cccc(Br)c2)c1 | Active | Active | Active | 3.84 µg/mL (≈ 10.2 µM) | 3.13 µg/mL (≈ 8.34 µM) | 3.76 µg/mL (≈ 10 µM) | 5 µg/mL (≈ 13.3 µM) | 2.34 µg/mL (≈ 6.24 µM) | 70.1% | Active | Active | Active | Active | Active | Active | Active | Active | Active | Active | Active | inhibition at 8 µg/mL [10]: 70%; inhibition at 8 µg/mL [11]: 70%; inhibition at 8 µg/mL [12]: 70%; inhibition at 8 µg/mL [13]: 80%; inhibition at 8 µg/mL [14]: 70%; inhibition at 8 µg/mL [15]: 70%; inhibition at 8 µg/mL [16]: 70%
Fc1ccc(NC(=S)Nc2cccc(C(F)(F)F)c2)cc1Cl | Active | Active | Active | 1.37 µg/mL (≈ 3.93 µM) | 2.01 µg/mL (≈ 5.76 µM) | 1.18 µg/mL (≈ 3.38 µM) | 2.39 µg/mL (≈ 6.85 µM) | – | 77.1% | Active | Active | Active | Active | Active | Active | Active | Active | Active | Active | Active | inhibition at 8 µg/mL [10]: 40%; inhibition at 8 µg/mL [11]: 40%; inhibition at 8 µg/mL [12]: 40%; inhibition at 8 µg/mL [13]: 40%; inhibition at 8 µg/mL [14]: 40%; inhibition at 8 µg/mL [15]: 40%; inhibition at 8 µg/mL [16]: 40%
O=C(O)c1cn(C2CC2)c2cc(N3CCNCC3)c(F)cc2c1=O [CIPROFLOXACIN] | Active | Active | Active | 11.6 µg/mL (≈ 35 µM) | 42.8 µg/mL (≈ 129 µM) | 22.1 µg/mL (≈ 66.8 µM) | 7.14 µg/mL (≈ 21.5 µM) | 13.1 µg/mL (≈ 39.5 µM) | 18.7% | Active | Active | Active | Active | Active | Active | Active | Active | Active | Active | Active | –
